“And” between values parts separate entries of the source, which are not always exact repeats. Equal values may be shown once. Read-outs that look alike come from different tables or passages of the source.
Columns and labels:
[1] = Perfusion system adherence test; format: in vitro ADME; details: % of initially analyzed concentration, 360 min, 5 µM in PM, n = 3
Outline: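 No placenta in the chamber; only the maternal circuit was run, for 360 min. Test compound was dissolved directly in perfusion medium at a final 5 µM and run on its own. Quantified by U(H)PLC-MS/MS and expressed as % of the initial maternal concentration. Three independent experiments, mean ± SD.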

[2] = Fraction unbound in placental homogenate; format: in vitro ADME, human; details: for fraction unbound at 240 min, 2 µM: human, placental homogenate (5-fold diluted in PBS)
[3] = test system: placental tissue; assay: Viability and functionality of placental tissue during ex vivo perfusion; set-up: species or system human
Outline: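 Ex vivo perfusion of human placental cotyledons with 100 mL medium per circuit. Fetal circuit gassed with 95% N2/5% CO2, maternal with 95% air/5% CO2. […] Glucose and lactate were measured by blood gas analyser at the start and end of perfusion; β-hCG and leptin by ELISA. Values were normalized to perfusion time and cotyledon weight; Brown-Forsythe/Welch ANOVA with Dunnett's T3.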

[4] = for transfer across the placental barrier (maternal to fetal circuit): 5 µM added to maternal circuit, 360 min perfusion; for time to steady-state concentration: 5 µM in maternal circuit; for F perfusate (% found): fetal perfusate after 360 min; for F perfusate (% found) / M perfusate (% found): % of initial amount; for M perfusate (% found): maternal perfusate after 360 min; for steady-state concentration, fetal side / steady-state concentration, maternal side: % of initially analyzed concentration in the maternal sample
[5] = test system: 5-HT 1A receptors; details: expressed in human CHO cell membranes ref 22; cited from earlier work
[6] = test system: serotonin transporter; details: expressed in murine S6 cells ref 23; cited from earlier work
[7] = Stability of compounds in PBS, perfusion medium and placental homogenate; format: in vitro ADME, human; details: 360 min, 4 °C and 37 °C
[8] = test system: noradrenaline transporter; details: expressed in murine N1 cells ref 23; cited from earlier work
[9] = test system: placental tissue; assay: Histopathological evaluation of perfused placental tissue; set-up: species or system human
Outline: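 Human placental tissue after ex vivo perfusion: sections taken immediately afterwards from the perfused area, the non-perfused area and the transitional area. Fixed in 4% paraformaldehyde ≥24 h, paraffin-embedded, cut at 2–3 µm. Stained with H&E, plus a modified Gram stain (Braun-Brenn) to check for bacterial contamination. Scored for intravascular thrombi, cytotrophoblast vacuolization, hydropic villous changes and villous endothelium viability, compared against non-perfused tissue.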

[10] = during 360 min, control perfusions
[11] = 5 µM, compared with antipyrine control perfusions
[12] = perfused tissue, individual experiments 1-4
[13] = perfused tissue, individual experiments 1-4, listed as Protopine

Compound: Cc1cc(=O)n(-c2ccccc2)n1C [antipyrine]
- adherence to perfusion equipment (compound lost) [1]: 7.4 ± 4.7%
- fraction unbound at 240 min, 2 µM [2]: 1
- leptin production ([3]; control perfusions): 334.8 pg/g/min
- β-hCG production ([3]; control perfusions): 95.7 mU/g/min
- lactate production [3, 10]: 0.27 µmol/g/min
- total glucose consumption [3, 10]: 0.39 µmol/g/min
- transfer across the placental barrier (maternal to fetal circuit) [4]: readily crossed the placental barrier
- time to steady-state concentration [4]: approximately 120 min
- time to equilibrium between maternal and fetal circuits ([4]; connectivity control in perfusions with protopine): 120 to 240 min
- F perfusate (% found) [4]: 19.8%
- M perfusate (% found) [4]: 22.0%

Compound: CN(C)CCCC1(c2ccc(F)cc2)OCc2cc(C#N)ccc21 (stereo not drawn) [citalopram]
- adherence to perfusion equipment (compound lost) [1]: 48.4% and 48.4 ± 12.9%
- fraction unbound at 240 min, 2 µM [2]: 0.21 ± 0.01
- effect on placental viability and metabolic activity (glucose consumption, lactate production) [3, 11]: did not impair placental viability and metabolic activity
- transfer across the placental barrier (maternal to fetal circuit) [4]: crossed the human placental barrier
- time to steady-state concentration [4]: approximately 60 min
- steady-state concentration, fetal side [4]: 11%
- steady-state concentration, maternal side [4]: 22%
- F perfusate (% found) [4]: 6.4%
- M perfusate (% found) [4]: 11.4%

Compound: CN1C(=O)CN=C(c2ccccc2)c2cc(Cl)ccc21 [diazepam]
- adherence to perfusion equipment (compound lost) [1]: 54.8% and 54.8 ± 12.7%
- effect on placental viability and metabolic activity (glucose consumption, lactate production) [3, 11]: did not impair placental viability and metabolic activity
- transfer across the placental barrier (maternal to fetal circuit) [4]: crossed the human placental barrier
- time to steady-state concentration [4]: approximately 45 min
- steady-state concentration (side not specified) ([4]; % of initially analyzed concentration, slow decrease until 360 min): 24%
- M perfusate (% found) [4]: 7.9%

Compound: protopine
- adherence to perfusion equipment (compound lost) [1]: 20.4% and 20.4 ± 9.5%
- ligand at 5-HT 1A receptors [5]: ligand at 5-HT 1A receptors
- inhibition of serotonin transporter [6]: inhibitor
- Fraction unbound (fu,hom) ([2]; placental homogenate vs PBS, 2 µM, 240 min, 37 °C, 3 donors): 0.48 ± 0.04
- effect on placental viability and metabolic activity (glucose consumption, lactate production) [3, 11]: did not impair placental viability and metabolic activity
- effect on β-hCG and leptin production [3, 11]: did not inhibit
- effect on placental viability and metabolic activity (glucose consumption, lactate production) ([3]; 5 µM, compared with antipyrine control perfusions, listed as Protopine): did not affect placental viability or functionality
- transfer across the placental barrier (maternal to fetal circuit) [4]: rapidly transferred from the maternal to the fetal circuit
- transfer across the placental barrier (maternal to fetal circuit) ([4]; listed as Protopine): transferred from the maternal to the fetal circuit
- steady-state concentration, fetal side [4]: ~20%
- steady-state concentration, maternal side [4]: approximately 27%
- fetal-maternal concentration ratio (FM ratio) ([4]; after 360 min, antipyrine from control perfusions): 0.75
- F perfusate (% found) [4]: 14.0%
- M perfusate (% found) [4]: 23.1%
- Final recovery (% found) ([4]; sum of fetal and maternal perfusates, sampling and system adherence, 360 min): 71.4 ± 8.6%
- stability in PM [7]: slightly less stable
- inhibition of noradrenaline transporter [8]: inhibitor
- damage of placental tissue (endothelium, vascular rupture, thrombi, trophoblast vacuolization) ([9]; overall assessment): did not cause apparent damage of placental tissue
- Thrombi in vessels of stem villi [9, 12]: 0%
- Thrombi in villous vessels [9, 12]: 5%
- Thrombi in villous vessels [9, 13]: 1% and 0%
- Vacuolated trophoblast in villi [9, 13]: 0% and 20% and 1% (2×)
